Experimental findings from ChEMBL document CHEMBL4049434, “Radiolabeled Dibenzodiazepinone-Type Antagonists Give Evidence of Dualsteric Binding at the M2 Muscarinic Acetylcholine Receptor” (J Med Chem, 2017) are described below.

Structures are written as SMILES. Activity calls are given as the source filed them. The rule behind the calls is not given here.

In data set [1] the target is T1, Muscarinic acetylcholine receptor M2 (Homo sapiens) (UniProt P08172).
T1 sequence (whole entry): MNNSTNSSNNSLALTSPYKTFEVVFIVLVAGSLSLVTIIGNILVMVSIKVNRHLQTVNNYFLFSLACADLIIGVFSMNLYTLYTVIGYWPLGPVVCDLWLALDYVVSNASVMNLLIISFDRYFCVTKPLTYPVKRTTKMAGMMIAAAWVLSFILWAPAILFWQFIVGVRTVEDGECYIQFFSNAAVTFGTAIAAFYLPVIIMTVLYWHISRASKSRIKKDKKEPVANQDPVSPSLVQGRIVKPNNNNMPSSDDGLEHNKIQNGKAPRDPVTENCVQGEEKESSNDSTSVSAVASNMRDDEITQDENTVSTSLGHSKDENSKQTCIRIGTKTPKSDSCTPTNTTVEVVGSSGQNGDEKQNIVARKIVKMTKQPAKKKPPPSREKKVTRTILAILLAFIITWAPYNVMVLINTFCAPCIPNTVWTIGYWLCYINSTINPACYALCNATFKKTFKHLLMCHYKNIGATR
Description: (§1) Competitive antagonist activity at human muscarinic acetylcholine receptor M2 expressed in HEK293 cells coexpressing HA tagged Galpha-protein qi5 assessed as inhibition of 10 uM carbachol-induced IP1 accumulation preincubated for 30 mins followed by carbachol addition measured after 1 hr by HTRF assay. The data set is classed as functional, cell-based. The gist of the method: (§2)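 HEK-293 transiently cotransfected with human M2R and Gαqi5-HA. Cells preincubated 30 min with antagonist, then carbachol added (final 0.1, 0.3, 1 or 10 μM), 1 h at 37 °C. IP1 detected by HTRF (620/670 nm emission, 330 nm excitation). At least four independent experiments, each in duplicate.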

The target in data set [2] is T2, Muscarinic acetylcholine receptor M2 (Homo sapiens, UniProt P08172).
T2 sequence (P08172 whole entry): T1 sequence (whole entry)
The data set is described as §1. In kind it is functional, cell-based. The gist of the method: as §2

Data set [3] deals with T1, Muscarinic acetylcholine receptor M2 (Homo sapiens). Description: Agonist activity at human muscarinic acetylcholine receptor M2 expressed in HEK293 cells coexpressing HA tagged Galpha-protein qi5 assessed as induction of IP1 accumulation measured after 1 hr by HTRF assay. The data set is classed as functional, cell-based. The gist of the method: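 HEK-293 transiently cotransfected with human M2R and Gαqi5-HA, seeded 24 h before assay (10000 cells/well). Compounds in stimulation buffer (1 pM–100 μM final) 1 h at 37 °C; IP1 read by HTRF (620/670 nm, excitation 330 nm) after 60 min with detection reagents at rt. Duplicate, three experiments, carbachol as reference.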
(Time-resolved FRET reads energy transfer from a long-lived donor to a nearby acceptor.)

For data set [4], the target named is T2, Muscarinic acetylcholine receptor M2. Description: Displacement of [3H]UR-AP060 from human muscarinic acetylcholine receptor M2 expressed in CHOK9 cell homogenate after 3 hrs by liquid scintillation counting assay. (In general: In a radioligand displacement assay an active substance lowers the binding of a labelled ligand.)
Data set [5] can be described thus: Chemical stability of the compound in PBS buffer at pH 7.4 after 48 hrs by HPLC analysis. The data set is classed as physicochemical. The settings on record: pH 7.4, 48 h. A digest of the protocol: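 Compound at 100 μM final (from 10 mM stock) in PBS pH 7.4 at 22 ± 1 °C; samples taken at 0, 24 and 48 h, mixed with acetonitrile/1% aq TFA 2:8, analysed by RP-HPLC at 220 nm.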

The target of data set [6] is T1, Muscarinic acetylcholine receptor M2 (Homo sapiens). Description: (§3) Competitive antagonist activity at human muscarinic acetylcholine receptor M2 expressed in HEK293 cells coexpressing HA tagged Galpha-protein qi5 assessed as inhibition of 1 uM carbachol-induced IP1 accumulation preincubated for 30 mins followed by carbachol addition measured after 1 hr by HTRF assay. The data set is classed as functional, cell-based. The gist of the method:
as §2

The target in data set [7] is T2, Muscarinic acetylcholine receptor M2. Described as §3. In kind it is functional, cell-based. A digest of the protocol:
as §2

The target in data set [8] is T1, Muscarinic acetylcholine receptor M2 (Homo sapiens). Description: Binding affinity to human muscarinic acetylcholine receptor M2 expressed in live adherent CHOK9 cells at Kd in presence of 500-fold excess atropine after 2 hrs by liquid scintillation counting assay relative to control. The settings on record: tested as the 3H-labelled form. In kind it is cell-based. A digest of the protocol: (§4)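 Live adherent CHO-hM2 cells in L15 medium with 1% BSA, 23 ± 1 °C, 2 h incubation. Competition at 2 nM radioligand; additional 4, 8, 15 and 30 nM in W84 experiments. […] Saturation data fitted one-site; competition by four-parameter logistic fits; at least three experiments in triplicate.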

Data set [9] shares this target. Description: Binding affinity to human muscarinic acetylcholine receptor M2 expressed in CHOK9 cells assessed as association rate constant incubated up to 140 mins by liquid scintillation counting assay. The data set is classed as cell-based. The settings on record: tested as the 3H-labelled form.
Data set [10] has the same target. Description: (§5) Competitive antagonist activity at human muscarinic acetylcholine receptor M2 expressed in HEK293 cells coexpressing HA tagged Galpha-protein qi5 assessed as inhibition of 0.1 uM carbachol-induced IP1 accumulation preincubated for 30 mins followed by carbachol addition measured after 1 hr by HTRF assay. In kind it is functional, cell-based. The gist of the method: as §2

Data set [11] has as its target T2, Muscarinic acetylcholine receptor M2. The data set is described as §5. In kind it is functional, cell-based. A digest of the protocol:
as §2

Data set [12] has as its target T1, Muscarinic acetylcholine receptor M2 (Homo sapiens). Description: Binding affinity to human muscarinic acetylcholine receptor M2 expressed in live adherent CHOK9 cells after 2 hrs by liquid scintillation counting assay. The data set is classed as cell-based. The settings on record: tested as the 3H-labelled form. The gist of the method: as §4
The target is the same in data set [13]. Description: Binding affinity to human muscarinic acetylcholine receptor M2 expressed in CHOK9 cell suspension after 2 hrs by liquid scintillation counting assay. The conditions noted are these: tested as the 3H-labelled form.

One may read the IC50 as the midpoint of a concentration-inhibition curve. A word on the Ki: it is the equilibrium dissociation constant of an inhibitor or competing ligand from its target. A high value points to lower affinity.

As to `CCC(=O)NCc1cc(C(=O)NCCNC(=O)CCc2cn(CCCCC3CCN(CC(=O)N4c5ccccc5NC(=O)c5ccccc54)CC3)cn2)cc(C(=O)NCCNC(=O)CCc2cn(CCCCC3CCN(CC(=O)N4c5ccccc5NC(=O)c5ccccc54)CC3)cn2)c1.O=C(O)C(F)(F)F.O=C(O)C(F)(F)F.O=C(O)C(F)(F)F.O=C(O)C(F)(F)F`, the inhibition result in [1], in data set [6] and in data set [10] was “Dose-dependent effect” in each case. Moreover, the IC50 in data set [2] is 263 nM; in [7], 174 nM; in data set [11] it was 16.6 nM. In addition, the outcome in data set [3] was inactive. Also, the inhibition constant Ki in [4] is 1.05 nM. Moreover, the Stability entry in data set [5] was “Stable”. Besides, the Activity in data set [8] was more than 60%. Further, the K in data set [9] stood at 933000 M⁻¹ s⁻¹. The Bmax (disintegrations/minute) in data set [12] is 1200; in [13], 1800.
